These results are taken from ChEMBL document CHEMBL1821586, “Identification and biological activities of new taccalonolide microtubule stabilizers” (J Med Chem, 2011).

Each structure is given as a SMILES string. Activity calls are given as the source filed them. The calls are words filed in the database; no cut-off is given here.

Data set [1] can be described thus: Toxicity in B6C3F1 mouse allografted with mouse 16/C cells assessed as lethality at 56 mg/kg, iv. The class given is organism-based. The arrangement: dose 56 mg/kg, route intravenous. Conditions: in vivo, read-out: Activity.
Data set [2] can be described thus: Antitumor activity against mouse 16/C cells allografted in mouse B6C3F1 assessed as decrease in tumor mass at 56 mg/kg, iv administered on days 1,4,6 and day 8 or 9 relative to control. It is filed as functional. Summed up:
(§1)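 Female B6C3F1 mice (mean 19.3 ± 1.0 g) carried bilateral s.c. Mammary 16/C tumor fragments implanted day 0, 5 mice/group. […] All were given IV in 0.2 ml. Tumor mass = L×W²/2, measured 2–3 times weekly. %T/C = treated/control median mass, zeros included, taken when control tumors reach ~700–1200 mg.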

The subject of data set [3] is HeLa. Nature of the data set: Inhibition of beta tubulin in human HeLa cells assessed asultiple abnormal mitotic spindle formation at 3.5 uM after 18 hrs by immunofluorescence analysis. It is filed as cell-based.
Data set [4] in a line: Antitumor activity against mouse 16/C cells allografted in mouse B6C3F1 assessed as delay in tumor growth at 40 mg/kg, iv administered on days 1,4,6 and day 8 or 9 relative to control. The class given is functional. Summed up: (§2)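 Mammary 16/C fragments implanted s.c. bilaterally in female B6C3F1 mice on day 0, 5 mice/group, IV dosing in 0.2 ml. Tumors measured 2–3 times weekly. T-C = median days for treated vs control tumors to reach 1000 mg. Gross log cell kill = (T-C)/3.32×Td, with Td the doubling time from a log-linear fit of control tumor growth.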

The test system of data set [5] is Mus musculus. Nature of the data set: Toxicity in B6C3F1 mouse allografted with mouse 16/C cells assessed as mean body weight loss at 56 mg/kg, iv administered on days 1,4,6 and day 8 or 9 (reference value: -2.2%). The class given is organism-based. Further details: dose 56 mg/kg, route intravenous. Conditions: in vivo.
For data set [6], the system named is HeLa. Nature of the data set: Cell cycle arrest in human HeLa cells assessed as accumulation of cells at G2/M phase at 3.5 uM after 18 hrs by flow cytometric analysis. It is filed as functional, cell-based. Summed up:
(§3)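 DNA stained with propidium iodide (Krishan's reagent); DNA content measured by flow cytometry and plotted as PI intensity vs events.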
For orientation: A flow cytometer gives signals particle by particle.

Data set [7] can be described thus: Antitumor activity against mouse 16/C cells allografted in mouse B6C3F1 assessed as gross log cell killing at 56 mg/kg, iv administered on days 1,4,6 and day 8 or 9 relative to control. It is filed as functional. A digest of the protocol: (§4)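 Mammary 16/C tumor fragments implanted bilaterally s.c. in female B6C3F1 mice on day 0, 5 mice/group. Taccalonolides in 50% DMSO:50% Cremophor stock, diluted with sterile water, given i.v. in 0.2 ml on days 1, 4, 6, plus one dose 2–3 days later (A, N) or further doses days 8, 9, 11 (E). Tumor mass = length × width²/2, measured 2–3 times weekly. Gross log cell kill = (T-C)/3.32 × Td, with T-C the days to 1000 mg.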

Data set [8] relates to Mus musculus. Nature of the data set: Toxicity in B6C3F1 mouse allografted with mouse 16/C cells assessed as mean body weight loss at 40 mg/kg, iv administered on days 1,4,6 and day 8 or 9 (reference value: -2.2%). The class given is organism-based. Conditions: in vivo. The arrangement: dose 40 mg/kg, route intravenous.
The test system of data set [9] is HeLa. Nature of the data set: Antiproliferative activity against human HeLa cells after 48 hrs by SRB assay. It is filed as functional, cell-based. A digest of the protocol: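 HeLa cells grown in BME with 10% FBS and 50 µg/ml gentamicin, drug-treated 48 h, proliferation read by SRB assay.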
(In general: The SRB assay estimates cell density from bound dye.)

Data set [10] is described as follows: Antitumor activity against mouse 16/C cells allografted in mouse B6C3F1 assessed as decrease in tumor mass at 40 mg/kg, iv administered on days 1,4,6 and day 8 or 9 relative to control. It is filed as functional. A digest of the protocol: as §1
Data set [11] is described as follows: Antitumor activity against mouse 16/C cells allografted in mouse B6C3F1 assessed as delay in tumor growth at 56 mg/kg, iv administered on days 1,4,6 and day 8 or 9 relative to control. It is filed as functional. A digest of the protocol:
as §2

The nature of data set [12]: Antitumor activity against mouse 16/C cells allografted in mouse B6C3F1 assessed as gross log cell killing at 40 mg/kg, iv administered on days 1,4,6 and day 8 or 9 relative to control. The class given is functional. Summed up:
as §4

Data set [13] has as its system HeLa. Nature of the data set: Induction of interphase microtubule bundling in human HeLa cells at 3.5 uM after 18 hrs by indirect immunofluorescence analysis. The class given is cell-based.
Data set [14] is described as follows: Antitumor activity against mouse 16/C cells allografted in mouse B6C3F1 assessed as decrease in tumor mass at 36 mg/kg, iv administered on days 1,4,6 and day 8 or 9 relative to control. It is filed as functional. Summed up: as §1
A short description of data set [15]: Antitumor activity against mouse 16/C cells allografted in mouse B6C3F1 assessed as decrease in tumor mass at 20 mg/kg, iv administered on days 1,4,6 and day 8 or 9 relative to control. The class given is functional. Summed up: as §1
Data set [16] can be described thus: Antitumor activity against mouse 16/C cells allografted in mouse B6C3F1 assessed as gross log cell killing at 36 mg/kg, iv administered on days 1,4,6 and day 8 or 9 relative to control. It is filed as functional. A digest of the protocol: as §4
Data set [17] can be described thus: Antitumor activity against mouse 16/C cells allografted in mouse B6C3F1 assessed as delay in tumor growth at 20 mg/kg, iv administered on days 1,4,6 and day 8 or 9 relative to control. It is filed as functional. Summed up:
as §2

For data set [18], the system named is Mus musculus. Nature of the data set: Toxicity in B6C3F1 mouse allografted with mouse 16/C cells assessed as mean body weight loss at 20 mg/kg, iv administered on days 1,4,6 and day 8 or 9 (reference value: -2.2%). The class given is organism-based. The arrangement: dose 20 mg/kg, route intravenous. Conditions: in vivo.
Data set [19] has as its system HeLa. Nature of the data set: Cell cycle arrest in human HeLa cells assessed as accumulation of cells at G2/M phase at 1.3 uM after 18 hrs by flow cytometric analysis. It is filed as functional, cell-based. Summed up: as §3
A short description of data set [20]: Antitumor activity against mouse 16/C cells allografted in mouse B6C3F1 assessed as delay in tumor growth at 36 mg/kg, iv administered on days 1,4,6 and day 8 or 9 relative to control. It is filed as functional. A digest of the protocol:
as §2

Data set [21] deals with HeLa. Nature of the data set: Induction of interphase microtubule bundling in human HeLa cells at 1.3 uM after 18 hrs by indirect immunofluorescence. It is filed as cell-based.
Data set [22] has as its system Mus musculus. Nature of the data set: Toxicity in B6C3F1 mouse allografted with mouse 16/C cells assessed as mean body weight loss at 36 mg/kg, iv administered on days 1,4,6 and day 8 or 9 (reference value: -2.2%). It is filed as organism-based. Further details: dose 36 mg/kg, route intravenous. Conditions: in vivo.
Data set [23] can be described thus: Antitumor activity against mouse 16/C cells allografted in mouse B6C3F1 assessed as gross log cell killing at 20 mg/kg, iv administered on days 1,4,6 and day 8 or 9 relative to control. It is filed as functional. A digest of the protocol: as §4
Data set [24] has as its system HeLa. Nature of the data set: Inhibition of beta tubulin in human HeLa cells assessed asultiple abnormal mitotic spindle formation at 1.3 uM after 18 hrs by immunofluorescence analysis. The class given is cell-based.
The nature of data set [25]: Toxicity in B6C3F1 mouse allografted with mouse 16/C cells assessed as lethality at 20 mg/kg, iv administered on days 1,4,6 and day 8 or 9 measured after 12 days relative to control. Further details: dose 20 mg/kg, route intravenous. The class given is organism-based. Conditions: in vivo, read-out: Activity. Summed up: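 Female B6C3F1 mice, 5 per group, bore bilateral s.c. Mammary 16/C fragments. Taccalonolides in DMSO:Cremophor diluted with water were given i.v. on days 1, 4, 6 plus a later dose (A, N) or days 8, 9, 11 (E). Mice were weighed and observed daily, and lethality was recorded per group.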

With `CC(=O)O[C@@H]1[C@H]2[C@H]3[C@H]([C@H](OC(C)=O)[C@H](OC(C)=O)[C@]2(C)[C@@H]2[C@@H]1[C@]1(C)C(=C[C@H]2C)OC(=O)[C@@]1(C)O)[C@]1(C)[C@H](C[C@@H]2O[C@@H]2[C@@H]1OC(C)=O)C(=O)[C@@H]3O` [TACCALONOLIDE A], the mortality in data set [1] worked out at 20%. In addition, the T/C in data set [2] is listed as 0%; in data set [10], 24%. Also, the inhibition entry with HeLa [3] was “Active”. In addition, the values for the Time in data set [4] and in [11] were 4 days and 16 days, respectively. The results for the Activity with Mus musculus [5] and with Mus musculus [8] were -16.7% and -6.3%, respectively. For the same compound, the outcome in the data set with HeLa [6] and with HeLa [13] was Active. In addition, the LCK amounted to 4 in data set [7] and 1 in data set [12]. Moreover, half-maximal inhibition in the data set on HeLa [9] (IC50) required 594 nM.
`CC(=O)O[C@H]1C[C@H]2[C@H]([C@@H]3[C@@H](O)[C@@H]4[C@H]([C@H](C)C=C5OC(=O)[C@@](C)(O)[C@@]54C)[C@]31C)[C@@H](O)C(=O)[C@H]1C[C@@H]3O[C@@H]3[C@H](OC(C)=O)[C@@]12C` [TACCALONOLIDE N]: the values for the T/C in [14] and in data set [15] were 0% and 43%, respectively. Also, the LCK in data set [16] is reported as 1.25; in data set [23], 0.25. Besides, the Time in [17] was 1 days; in data set [20], 5 days. Moreover, the Activity was -2.1% in the data set on Mus musculus [18] and -8.2% in the data set with Mus musculus [22]. The result with HeLa [19] and in the data set with HeLa [21] was Active. The compound further yielded an IC50 in the data set on HeLa [9] of 247 nM. The inhibition entry with HeLa [24] was “Active”. The mortality at 288 h in [25] worked out at 0%.

Broadly, the T/C is the ratio of treated to control. By IC50 is commonly meant the concentration that inhibits the measured activity by half.
